# Test results taken from ChEMBL document CHEMBL1255376, “Comparative surveillance study of telavancin activity against recently collected gram-positive clinical isolates from across the United States” (2008).
# Columns and labels:
# Assay type in all cases: functional
# Staphylococcus aureus [1] = test: Antibacterial activity against methicillin-susceptible Staphylococcus aureus clinical isolate by broth microdilution method
# Method in brief: (§1)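 MICs by CLSI broth microdilution in frozen trays pre-loaded with serial dilutions of each agent. Quality-control strains run in parallel: E. faecalis ATCC 29212 and ATCC 51299, S. aureus ATCC 29213, S. pneumoniae ATCC 49619. Comparator susceptibility categories follow CLSI breakpoints. Methicillin resistance in staphylococci assigned from the oxacillin MIC.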
# Staphylococcus aureus [2] = test: Antibacterial activity against methicillin-resistant Staphylococcus aureus clinical isolate by broth microdilution method; method in brief: as §1
# Staphylococcus capitis [3] = test: Antibacterial activity against methicillin-susceptible coagulase-negative Staphylococcus capitis clinical isolate by broth microdilution method; method in brief: as §1
# Staphylococcus cohnii [4] = test: Antibacterial activity against methicillin-susceptible coagulase-negative Staphylococcus cohnii clinical isolate by broth microdilution method; method in brief: as §1
# [5] = test system: Staphylococcus epidermidis; test: Antibacterial activity against methicillin-susceptible coagulase-negative Staphylococcus epidermidis clinical isolate by broth microdilution method; method in brief: as §1
# [6] = test system: Staphylococcus haemolyticus; test: Antibacterial activity against methicillin-susceptible coagulase-negative Staphylococcus haemolyticus clinical isolate by broth microdilution method; method in brief: as §1
# Staphylococcus hominis [7] = test: Antibacterial activity against methicillin-susceptible coagulase-negative Staphylococcus hominis clinical isolate by broth microdilution method; method in brief: as §1
# [8] = test system: Staphylococcus saprophyticus; test: Antibacterial activity against methicillin-susceptible coagulase-negative Staphylococcus saprophyticus clinical isolate by broth microdilution method; method in brief: as §1
# Mammaliicoccus sciuri [9] = test: Antibacterial activity against methicillin-susceptible coagulase-negative Staphylococcus sciuri clinical isolate by broth microdilution method; method in brief: as §1
# Staphylococcus simulans [10] = test: Antibacterial activity against methicillin-susceptible coagulase-negative Staphylococcus simulans clinical isolate by broth microdilution method; method in brief: as §1
# Staphylococcus warneri [11] = test: Antibacterial activity against methicillin-susceptible coagulase-negative Staphylococcus warneri clinical isolate by broth microdilution method; method in brief: as §1
# Staphylococcus xylosus [12] = test: Antibacterial activity against methicillin-susceptible coagulase-negative Staphylococcus xylosus clinical isolate by broth microdilution method; method in brief: as §1
# Staphylococcus [13] = test: Antibacterial activity against methicillin-susceptible coagulase-negative unspeciated Staphylococcus clinical isolate by broth microdilution method; method in brief: as §1
# Staphylococcus capitis [14] = test: Antibacterial activity against methicillin-resistant coagulase-negative Staphylococcus capitis clinical isolate by broth microdilution method; method in brief: as §1
# Staphylococcus cohnii [15] = test: Antibacterial activity against methicillin-resistant coagulase-negative Staphylococcus cohnii clinical isolate by broth microdilution method; method in brief: as §1
# [16] = test system: Staphylococcus epidermidis; test: Antibacterial activity against methicillin-resistant coagulase-negative Staphylococcus epidermidis clinical isolate by broth microdilution method; method in brief: as §1
# [17] = test system: Staphylococcus haemolyticus; test: Antibacterial activity against methicillin-resistant coagulase-negative Staphylococcus haemolyticus clinical isolate by broth microdilution method; method in brief: as §1
# Staphylococcus hominis [18] = test: Antibacterial activity against methicillin-resistant coagulase-negative Staphylococcus hominis clinical isolate by broth microdilution method; method in brief: as §1
# [19] = test system: Staphylococcus saprophyticus; test: Antibacterial activity against methicillin-resistant coagulase-negative Staphylococcus saprophyticus clinical isolate by broth microdilution method; method in brief: as §1
# Mammaliicoccus sciuri [20] = test: Antibacterial activity against methicillin-resistant coagulase-negative Staphylococcus sciuri clinical isolate by broth microdilution method; method in brief: as §1
# Staphylococcus simulans [21] = test: Antibacterial activity against methicillin-resistant coagulase-negative Staphylococcus simulans clinical isolate by broth microdilution method; method in brief: as §1
# Staphylococcus warneri [22] = test: Antibacterial activity against methicillin-resistant coagulase-negative Staphylococcus warneri clinical isolate by broth microdilution method; method in brief: as §1
# Staphylococcus xylosus [23] = test: Antibacterial activity against methicillin-resistant coagulase-negative Staphylococcus xylosus clinical isolate by broth microdilution method; method in brief: as §1
# Staphylococcus [24] = test: Antibacterial activity against methicillin-resistant coagulase-negative unspeciated Staphylococcus clinical isolate by broth microdilution method; method in brief: as §1
# Enterococcus faecalis [25] = test: Antibacterial activity against vancomycin-susceptible Enterococcus faecalis clinical isolate by broth microdilution method; method in brief: as §1
# Enterococcus faecalis [26] = test: Antibacterial activity against vancomycin- and teichoplanin-nonsusceptible Enterococcus faecalis clinical isolate by broth microdilution method; method in brief: as §1
# Enterococcus faecium [27] = test: Antibacterial activity against vancomycin-susceptible Enterococcus faecium clinical isolate by broth microdilution method
# Method in brief: (§2)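 MIC by CLSI broth microdilution in frozen microtiter trays holding serial dilutions of each agent, prepared from standard laboratory powders. E. faecalis ATCC 29212 and ATCC 51299, S. aureus ATCC 29213 and S. pneumoniae ATCC 49619 run in parallel as quality-control strains. Comparator susceptibility interpreted with CLSI breakpoints.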
# Enterococcus faecium [28] = test: Antibacterial activity against vancomycin- and teichoplanin-nonsusceptible Enterococcus faecium clinical isolate by broth microdilution method; method in brief: as §1
# Enterococcus faecium [29] = test: Antibacterial activity against vancomycin-resistant and teichoplanin-susceptible Enterococcus faecium clinical isolate by broth microdilution method; method in brief: as §1
# Streptococcus agalactiae = test: Antibacterial activity against Streptococcus agalactiae clinical isolate by broth microdilution method; method in brief: as §2
# Streptococcus equinus = test: Antibacterial activity against Streptococcus bovis clinical isolate by broth microdilution method; method in brief: as §2
# [30] = test system: Streptococcus constellatus; test: Antibacterial activity against Streptococcus constellatus clinical isolate by broth microdilution method; method in brief: as §2
# [31] = test system: Streptococcus intermedius; test: Antibacterial activity against Streptococcus intermedius clinical isolate by broth microdilution method; method in brief: as §2
# Streptococcus mitis = test: Antibacterial activity against Streptococcus mitis clinical isolate by broth microdilution method; method in brief: as §2
# Streptococcus oralis = test: Antibacterial activity against Streptococcus oralis clinical isolate by broth microdilution method; method in brief: as §2
# Streptococcus sanguinis = test: Antibacterial activity against Streptococcus sanguinis clinical isolate by broth microdilution method; method in brief: as §2
# Streptococcus sp. [32] = test: Antibacterial activity against Streptococcus sp. clinical isolate by broth microdilution method
# Method in brief: (§3)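 MIC by CLSI broth microdilution in frozen microtiter trays holding serial dilutions of each agent, prepared from standard laboratory powders. Comparator susceptibility interpreted with CLSI breakpoints.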
# Streptococcus pneumoniae [33] = test: Antibacterial activity against penicillin susceptible Streptococcus pneumoniae clinical isolate by broth microdilution method; method in brief: as §1
# Streptococcus pneumoniae [34] = test: Antibacterial activity against penicillin intermediate Streptococcus pneumoniae clinical isolate by broth microdilution method; method in brief: as §1
# Streptococcus pneumoniae [35] = test: Antibacterial activity against penicillin resistant Streptococcus pneumoniae clinical isolate by broth microdilution method; method in brief: as §1
# Streptococcus pyogenes = test: Antibacterial activity against Streptococcus pyogenes clinical isolate by broth microdilution method; method in brief: as §2
# [36] = Antibacterial activity against Streptococcus sp. Group C clinical isolate by broth microdilution method; method in brief: as §2
# Streptococcus sp. [37] = test: Antibacterial activity against Streptococcus sp. Group F clinical isolate by broth microdilution method; method in brief: as §3
# [38] = Antibacterial activity against Streptococcus sp. Group G clinical isolate by broth microdilution method; method in brief: as §2
compound,measurement,setting,value
GENTAMICIN,MIC50,Staphylococcus aureus [1],0.25 µg/mL
same,MIC90,Staphylococcus aureus [1],0.5 µg/mL
same,MIC50,Staphylococcus aureus [2],0.5 µg/mL
same,MIC90,Staphylococcus aureus [2],2 µg/mL
CC(=O)NC[C@H]1CN(c2ccc(N3CCOCC3)c(F)c2)C(=O)O1 [LINEZOLID],MIC50,Staphylococcus aureus [1],2 µg/mL
same,MIC90,Staphylococcus aureus [1],2 µg/mL
same,MIC50,Staphylococcus aureus [2],2 µg/mL
same,MIC90,Staphylococcus aureus [2],2 µg/mL
same,MIC50,Staphylococcus capitis [3],1 µg/mL
same,MIC90,Staphylococcus capitis [3],1 µg/mL
same,MIC50,Staphylococcus cohnii [4],1 µg/mL
same,MIC90,Staphylococcus cohnii [4],1 µg/mL
same,MIC50,[5],1 µg/mL
same,MIC90,[5],1 µg/mL
same,MIC50,[6],1 µg/mL
same,MIC90,[6],1 µg/mL
same,MIC50,Staphylococcus hominis [7],1 µg/mL
same,MIC90,Staphylococcus hominis [7],1 µg/mL
same,MIC50,[8],1 µg/mL
same,MIC90,[8],1 µg/mL
same,MIC50,Mammaliicoccus sciuri [9],1 µg/mL
same,MIC90,Mammaliicoccus sciuri [9],1 µg/mL
same,MIC50,Staphylococcus simulans [10],1 µg/mL
same,MIC90,Staphylococcus simulans [10],1 µg/mL
same,MIC50,Staphylococcus warneri [11],1 µg/mL
same,MIC90,Staphylococcus warneri [11],1 µg/mL
same,MIC50,Staphylococcus xylosus [12],1 µg/mL
same,MIC90,Staphylococcus xylosus [12],1 µg/mL
same,MIC50,Staphylococcus [13],1 µg/mL
same,MIC90,Staphylococcus [13],1 µg/mL
same,MIC50,Staphylococcus capitis [14],1 µg/mL
same,MIC90,Staphylococcus capitis [14],1 µg/mL
same,MIC50,Staphylococcus cohnii [15],1 µg/mL
same,MIC90,Staphylococcus cohnii [15],1 µg/mL
same,MIC50,[16],1 µg/mL
same,MIC90,[16],1 µg/mL
same,MIC50,[17],1 µg/mL
same,MIC90,[17],1 µg/mL
same,MIC50,Staphylococcus hominis [18],1 µg/mL
same,MIC90,Staphylococcus hominis [18],1 µg/mL
same,MIC50,[19],1 µg/mL
same,MIC90,[19],1 µg/mL
same,MIC50,Mammaliicoccus sciuri [20],1 µg/mL
same,MIC90,Mammaliicoccus sciuri [20],1 µg/mL
same,MIC50,Staphylococcus simulans [21],1 µg/mL
same,MIC90,Staphylococcus simulans [21],1 µg/mL
same,MIC50,Staphylococcus warneri [22],1 µg/mL
same,MIC90,Staphylococcus warneri [22],1 µg/mL
same,MIC50,Staphylococcus xylosus [23],1 µg/mL
same,MIC90,Staphylococcus xylosus [23],1 µg/mL
same,MIC50,Staphylococcus [24],1 µg/mL
same,MIC90,Staphylococcus [24],1 µg/mL
same,MIC50,Enterococcus faecalis [25],1 µg/mL
same,MIC90,Enterococcus faecalis [25],2 µg/mL
same,MIC50,Enterococcus faecalis [26],1 µg/mL
same,MIC90,Enterococcus faecalis [26],2 µg/mL
same,MIC50,Enterococcus faecium [27],2 µg/mL
same,MIC90,Enterococcus faecium [27],2 µg/mL
same,MIC50,Enterococcus faecium [28],2 µg/mL
same,MIC90,Enterococcus faecium [28],2 µg/mL
same,MIC50,Enterococcus faecium [29],2 µg/mL
same,MIC90,Enterococcus faecium [29],2 µg/mL
same,MIC50,Streptococcus agalactiae,1 µg/mL
same,MIC90,Streptococcus agalactiae,1 µg/mL
same,MIC50,Streptococcus equinus,1 µg/mL
same,MIC90,Streptococcus equinus,1 µg/mL
same,MIC50,[30],1 µg/mL
same,MIC90,[30],1 µg/mL
same,MIC50,[31],1 µg/mL
same,MIC90,[31],1 µg/mL
same,MIC50,Streptococcus mitis,1 µg/mL
same,MIC90,Streptococcus mitis,1 µg/mL
same,MIC50,Streptococcus oralis,1 µg/mL
same,MIC90,Streptococcus oralis,1 µg/mL
same,MIC50,Streptococcus sanguinis,1 µg/mL
same,MIC90,Streptococcus sanguinis,1 µg/mL
same,MIC,Streptococcus sp. [32],≤ 0.12 µg/mL
same,MIC50,Streptococcus pneumoniae [33],1 µg/mL
same,MIC90,Streptococcus pneumoniae [33],1 µg/mL
same,MIC50,Streptococcus pneumoniae [34],1 µg/mL
same,MIC90,Streptococcus pneumoniae [34],1 µg/mL
same,MIC50,Streptococcus pneumoniae [35],1 µg/mL
same,MIC90,Streptococcus pneumoniae [35],1 µg/mL
CC1(C)S[C@@H]2[C@H](NC(=O)Cc3ccccc3)C(=O)N2[C@H]1C(=O)O [PENICILLIN G],MIC,Streptococcus pyogenes,≤ 0.06 µg/mL
same,MIC50,Streptococcus pyogenes,≤ 0.06 µg/mL
same,MIC90,Streptococcus pyogenes,≤ 0.06 µg/mL
same,MIC,Streptococcus agalactiae,≤ 0.06 µg/mL
same,MIC50,Streptococcus agalactiae,≤ 0.06 µg/mL
same,MIC90,Streptococcus agalactiae,≤ 0.06 µg/mL
same,MIC,[36],≤ 0.06 µg/mL
same,MIC50,[36],≤ 0.06 µg/mL
same,MIC90,[36],≤ 0.06 µg/mL
same,MIC,Streptococcus sp. [37],≤ 0.06 µg/mL
same,MIC50,Streptococcus sp. [37],≤ 0.06 µg/mL
same,MIC90,Streptococcus sp. [37],≤ 0.06 µg/mL
same,MIC,[38],≤ 0.06 µg/mL
same,MIC50,[38],≤ 0.06 µg/mL
same,MIC90,[38],≤ 0.06 µg/mL
same,MIC,Streptococcus equinus,≤ 0.06 µg/mL
same,MIC50,Streptococcus equinus,≤ 0.06 µg/mL
same,MIC90,Streptococcus equinus,1 µg/mL
same,MIC,[30],≤ 0.06 µg/mL
same,MIC50,[30],≤ 0.06 µg/mL
same,MIC90,[30],1 µg/mL
same,MIC,[31],≤ 0.06 µg/mL
same,MIC50,[31],≤ 0.06 µg/mL
same,MIC90,[31],1 µg/mL
same,MIC,Streptococcus mitis,≤ 0.06 µg/mL
same,MIC50,Streptococcus mitis,≤ 0.06 µg/mL
same,MIC90,Streptococcus mitis,1 µg/mL
same,MIC,Streptococcus oralis,≤ 0.06 µg/mL
same,MIC50,Streptococcus oralis,≤ 0.06 µg/mL
same,MIC90,Streptococcus oralis,1 µg/mL
same,MIC,Streptococcus sanguinis,≤ 0.06 µg/mL
same,MIC50,Streptococcus sanguinis,≤ 0.06 µg/mL
same,MIC90,Streptococcus sanguinis,1 µg/mL
same,MIC,Streptococcus sp. [32],≤ 0.06 µg/mL
same,MIC50,Streptococcus sp. [32],≤ 0.06 µg/mL
same,MIC90,Streptococcus sp. [32],1 µg/mL
same,MIC,Streptococcus pneumoniae [33],≤ 0.06 µg/mL
same,MIC50,Streptococcus pneumoniae [33],≤ 0.06 µg/mL
same,MIC90,Streptococcus pneumoniae [33],≤ 0.06 µg/mL
